Experimental data: ChEMBL document CHEMBL1154189 (J Med Chem, 2009)
Activity calls are given as the source filed them. No cut-off for these calls is given here.

What was measured:
Saccharomyces cerevisiae = assay: Mutagenic activity in Saccharomyces cerevisiae after 3 hrs; assay type: ADME, organism-based; conditions: in vivo
How it was run: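 Tested in a Saccharomyces cerevisiae strain engineered with three phenotypic readouts, with 3 hour incubation against DMSO vehicle.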

HuT78 [1] = assay: Cytotoxicity against human HUT78 cells assessed as LDH release at 10 mM after 48 hrs
HuT78 [2] = assay: Cytotoxicity against human HUT78 cells assessed as LDH release at 100 nM after 48 hrs
HuT78 [3] = assay: Induction of apoptosis in human HUT78 cells assessed as caspase 3/7 activation after 24 hrs by luminometry; assay type: functional, cell-based
How it was run: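 Hut78 CTCL cells were plated and dosed immediately with ethanol vehicle, test agent, water, or sodium butyrate (positive control), then incubated 24 hours. Caspase-Glo lysis/substrate mix was added, and cleavage of the substrate by caspase 3/7 was read as luminescence. Ethanol-treated cells served as the comparison.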

SMILES	Activity (Saccharomyces cerevisiae)	also measured
Cc1cc2c(cc1C(=O)c1ccc(C(=O)O)c(F)c1)C(C)(C)CCC2(C)C	Non-toxic	
NC(=O)NO [HYDROXYUREA]		Activity (HuT78 [1]): 97%
Cc1cc2c(cc1C(=O)c1ccc(C(=O)O)cc1)C(C)(C)CCC2(C)C	Non-toxic	
Cc1cc2c(cc1C(=O)c1ccc(C(=O)O)c([N+](=O)[O-])c1)C(C)(C)CCC2(C)C	Non-toxic	
C=C(c1ccc(C(=O)O)cc1)c1cc2c(cc1C)C(C)(C)CCC2(C)C [BEXAROTENE]	Non-toxic	
C=C(c1cc(C(=O)O)cc(C(=O)O)c1)c1cc2c(cc1C)C(C)(C)CCC2(C)C	Non-toxic	
Cc1cc2c(cc1C(=O)c1cccc(C(=O)O)c1)C(C)(C)CCC2(C)C	Non-toxic	
Cc1cc2c(cc1C(=O)c1cc(C(=O)O)cc(C(=O)O)c1)C(C)(C)CCC2(C)C	Non-toxic	
Cc1cc2c(cc1C(=O)c1ccc(C(=O)O)cc1F)C(C)(C)CCC2(C)C	Non-toxic	Activity (HuT78 [2]): Active; Activity (HuT78 [3]): inactive
